# Test results from PMC3821033 (FEBS Open Bio, 2013).
# Legend:
# Format in all cases: biochemical
# LDHA [1] = target: T1, LDHA (Lactococcus cremoris, UniProt A2RKA4); experiment: inhibition of NADH-coupled activity; settings: inhibitor; both reaction directions; 1 mM FBP, pH 7.0, 30 °C
# T1 sequence (A2RKA4 1-325): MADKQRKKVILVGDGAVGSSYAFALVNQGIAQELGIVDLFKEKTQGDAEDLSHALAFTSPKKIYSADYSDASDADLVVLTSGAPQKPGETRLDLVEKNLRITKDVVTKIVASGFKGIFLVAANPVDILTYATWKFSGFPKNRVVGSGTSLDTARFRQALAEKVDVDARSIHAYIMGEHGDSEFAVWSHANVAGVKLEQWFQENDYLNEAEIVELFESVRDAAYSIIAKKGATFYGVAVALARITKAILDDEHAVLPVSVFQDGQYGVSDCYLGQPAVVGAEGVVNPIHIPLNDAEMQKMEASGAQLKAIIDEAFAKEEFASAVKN
# LDHA [2] = target: T1, LDHA; experiment: inhibition of NADH-coupled activity; settings: read-out: % remaining rate at 8 mM
# LDHA [3] = target: T1, LDHA; experiment: activation of NADH-coupled activity; settings: 200 µM, allosteric activator, Tris-maleate pH 7.0, 30 °C
# Summary of the method: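 Recombinant His-tagged LDHA from L. lactis MG1363, expressed in E. coli Transetta (DE3) (0.5 mM IPTG, 30 °C, 4 h) and purified on Ni-NTA with imidazole elution. Pyruvate reduction was followed spectrophotometrically as the decrease in NADH absorbance at 340 or 380 nm, at 30 °C in 100 mM Tris–maleate pH 7.0, with about 40–200 ng/ml enzyme; 1 unit = 1 μmol/min.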
# FNI = target: T2, FNI (Lactococcus cremoris, UniProt A2RID7); experiment: 1H NMR of product after […] h; settings: 5 mM MgCl2, 10 μM FMN, 5 mM NADH, 2 mM DTT, pH 7.0, 30 °C
# T2 sequence (A2RID7 1-349): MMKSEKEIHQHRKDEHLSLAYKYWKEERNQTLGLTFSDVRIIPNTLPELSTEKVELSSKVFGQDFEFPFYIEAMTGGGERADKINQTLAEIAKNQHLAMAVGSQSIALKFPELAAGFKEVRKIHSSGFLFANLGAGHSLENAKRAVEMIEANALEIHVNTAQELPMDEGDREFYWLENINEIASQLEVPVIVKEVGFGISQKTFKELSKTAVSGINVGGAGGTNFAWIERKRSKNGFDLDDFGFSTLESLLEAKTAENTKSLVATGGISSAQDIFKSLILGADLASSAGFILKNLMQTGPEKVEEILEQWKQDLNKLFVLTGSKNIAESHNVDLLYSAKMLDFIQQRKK
smiles,measurement,setting,value
Nc1ncnc2c1ncn2[C@@H]1O[C@H](COP(=O)(O)OP(=O)(O)O)[C@@H](O)[C@H]1O [ADP],inhibition of NADH-coupled activity,LDHA [1],ADP was shown to be a more severe inhibitor
Nc1ncnc2c1ncn2[C@@H]1O[C@H](COP(=O)(O)OP(=O)(O)OP(=O)(O)O)[C@@H](O)[C@H]1O [ATP],remaining activity at 8000 µM,LDHA [2],> 80%
O=P(O)(O)OC[C@H]1OC(O)(COP(=O)(O)O)[C@@H](O)[C@@H]1O (some centres unmarked) [FBP],Pyruvate reduction (%),LDHA [3],66 ± 4.7%
C=C(C)CCOP(=O)(O)OP(=O)(O)O [IPP],1H NMR of product after 15 h,FNI,conversion of IPP to dimethylallyl diphosphate was observed
CC(C)=CCOP(=O)(O)OP(=O)(O)O [dimethylallyl diphosphate],1H NMR of product after 15 h,FNI,appearance of signals for dimethylallyl diphosphate
